Assay results taken from ChEMBL document CHEMBL3085664, “Structure-activity relationship of imidazopyridinium analogues as antagonists of neuropeptide s receptor” (J Med Chem, 2013).
Activity calls are given as the source filed them. No cut-off for these calls is given here.

Columns and labels:
[1] = target: T1, Mu-type opioid receptor (Homo sapiens, UniProt P35372); assay: Displacement of radiolabeled DAMGO from human recombinant mu opioid receptor expressed in OPRM1 cells; format: cell-based
[2] = target: T1, Mu-type opioid receptor; assay: Displacement of radiolabeled DAMGO from human recombinant mu opioid receptor expressed in […] at 10 uM; format: cell-based
[3] = system: Rattus norvegicus; assay: Inhibition of alcohol-induced ERK-phosphorylation in rat in central amygdala at 1 mg/kg, ip; format: functional, organism-based; design: dose 1 mg/kg
[4] = system: Rattus norvegicus; assay: Toxicity in Wistar rat administered daily; format: organism-based; details: in vivo
[5] = system: Rattus norvegicus; assay: Anorectic activity in Wistar rat assessed as […] of NPS-induced reduction of food intake at 20 ug, icv after 15 to 60 mins; format: functional, organism-based
[6] = Cmax in mouse brain at 10 mg/kg, ip; format: ADME, organism-based; design: dose 10 mg/kg, route intraperitoneal
How it was run: (§1)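 Mouse pharmacokinetics after a single 10 mpk intraperitoneal dose. Plasma and brain were sampled at 0, 0.083, 0.25, 0.5, 1, 2, 4, 8, 12 and 24 h. Concentrations are reported as the mean of N=3 at each time point, in ng/mL or nM for plasma and ng/g or nmol/g for brain.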

[7] = system: Brain; assay: AUClast in mouse brain at 10 mg/kg, ip; format: ADME, organism-based; design: time 0 - last, dose 10 mg/kg, route intraperitoneal; details: in vivo; how it was run: as §1
[8] = Ratio of AUC in brain to AUC in plasma in mouse at 10 mg/kg, ip; format: ADME, organism-based; design: dose 10 mg/kg, route intraperitoneal; details: brain and plasma, read-out: Ratio AUC; how it was run: as §1
[9] = system: Brain; assay: Tmax in mouse brain at 10 mg/kg, ip; format: ADME, organism-based; design: dose 10 mg/kg, route intraperitoneal; details: in vivo; how it was run: as §1
[10] = system: Plasma; assay: Half life in mouse plasma at 10 mg/kg, ip; format: ADME, organism-based; design: dose 10 mg/kg, route intraperitoneal; details: in vivo; how it was run: as §1
[11] = system: Plasma; assay: AUClast in mouse plasma at 10 mg/kg, ip; format: ADME, organism-based; design: dose 10 mg/kg, route intraperitoneal, time 0 - last; details: in vivo; how it was run: as §1
[12] = system: Plasma; assay: AUC (infinity) in mouse plasma at 10 mg/kg, ip; format: ADME, organism-based; design: time infinity, dose 10 mg/kg, route intraperitoneal; details: in vivo; how it was run: as §1
[13] = system: Plasma; assay: Tmax in mouse plasma at 10 mg/kg, ip; format: ADME, organism-based; design: dose 10 mg/kg, route intraperitoneal; details: in vivo; how it was run: as §1
[14] = system: Plasma; assay: Cmax in mouse plasma at 10 mg/kg, ip; format: ADME, organism-based; design: dose 10 mg/kg, route intraperitoneal; details: in vivo; how it was run: as §1
[15] = system: Brain; assay: Drug level in mouse brain at 10 mg/kg, ip after 8 hrs; format: ADME, organism-based; design: dose 10 mg/kg, route intraperitoneal; details: in vivo; how it was run: as §1
[16] = system: Brain; assay: Drug level in mouse brain at 10 mg/kg, ip after 12 hrs; format: ADME, organism-based; design: dose 10 mg/kg, route intraperitoneal; details: in vivo; how it was run: as §1
[17] = system: Brain; assay: Drug level in mouse brain at 10 mg/kg, ip after 24 hrs; format: ADME, organism-based; design: dose 10 mg/kg, route intraperitoneal; details: in vivo; how it was run: as §1
[18] = system: Brain; assay: Drug level in mouse brain at 10 mg/kg, ip after 2 hrs; format: ADME, organism-based; design: dose 10 mg/kg, route intraperitoneal; details: in vivo; how it was run: as §1
[19] = system: Brain; assay: Drug level in mouse brain at 10 mg/kg, ip after 4 hrs; format: ADME, organism-based; design: dose 10 mg/kg, route intraperitoneal; details: in vivo; how it was run: as §1
[20] = system: Brain; assay: Drug level in mouse brain at 10 mg/kg, ip after 0.5 hrs; format: ADME, organism-based; design: dose 10 mg/kg, route intraperitoneal; details: in vivo; how it was run: as §1
[21] = system: Brain; assay: Drug level in mouse brain at 10 mg/kg, ip after 1 hrs; format: ADME, organism-based; design: dose 10 mg/kg, route intraperitoneal; details: in vivo; how it was run: as §1
[22] = Plasma concentration in mouse at 10 mg/kg, ip after 24 hrs; format: ADME, organism-based; design: dose 10 mg/kg, route intraperitoneal; how it was run: as §1
[23] = system: Brain; assay: Drug level in mouse brain at 10 mg/kg, ip after 0.083 hrs; format: ADME, organism-based; design: dose 10 mg/kg, route intraperitoneal; details: in vivo; how it was run: as §1
[24] = system: Brain; assay: Drug level in mouse brain at 10 mg/kg, ip after 0.25 hrs; format: ADME, organism-based; design: dose 10 mg/kg, route intraperitoneal; details: in vivo; how it was run: as §1
[25] = Plasma concentration in mouse at 10 mg/kg, ip after 8 hrs; format: ADME, organism-based; design: dose 10 mg/kg, route intraperitoneal; how it was run: as §1
[26] = Plasma concentration in mouse at 10 mg/kg, ip after 12 hrs; format: ADME, organism-based; design: dose 10 mg/kg, route intraperitoneal; how it was run: as §1
[27] = Plasma concentration in mouse at 10 mg/kg, ip after 2 hrs; format: ADME, organism-based; design: dose 10 mg/kg, route intraperitoneal; how it was run: as §1
[28] = Plasma concentration in mouse at 10 mg/kg, ip after 4 hrs; format: ADME, organism-based; design: dose 10 mg/kg, route intraperitoneal; how it was run: as §1
[29] = Plasma concentration in mouse at 10 mg/kg, ip after 0.5 hrs; format: ADME, organism-based; design: dose 10 mg/kg, route intraperitoneal; how it was run: as §1
[30] = Plasma concentration in mouse at 10 mg/kg, ip after 1 hrs; format: ADME, organism-based; design: dose 10 mg/kg, route intraperitoneal; how it was run: as §1
[31] = Plasma concentration in mouse at 10 mg/kg, ip after 0.083 hrs; format: ADME, organism-based; design: dose 10 mg/kg, route intraperitoneal; how it was run: as §1
[32] = Plasma concentration in mouse at 10 mg/kg, ip after 0.25 hrs; format: ADME, organism-based; design: dose 10 mg/kg, route intraperitoneal; how it was run: as §1
[33] = Metabolic stability in mouse liver microsomes assessed as compound remaining after 60 mins in absence NADPH; format: ADME, Microsome; details: read-out: Stability
How it was run: (§2)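 Compound was incubated with mouse liver microsomes, and percent parent remaining was determined at 15, 30 and 60 min. Values are means from a single experiment run in duplicate.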

[34] = Metabolic stability in mouse liver microsomes assessed as compound remaining after 30 mins in absence NADPH; format: ADME, Microsome; details: read-out: Stability; how it was run: as §2
[35] = Metabolic stability in mouse liver microsomes assessed as compound remaining after 15 mins in absence NADPH; format: ADME, Microsome; details: read-out: Stability; how it was run: as §2
[36] = Metabolic stability in mouse liver microsomes assessed as compound remaining after 60 mins in presence NADPH; format: ADME, Microsome; details: read-out: Stability; how it was run: as §2
[37] = Metabolic stability in mouse liver microsomes assessed as compound remaining after 30 mins in presence NADPH; format: ADME, Microsome; details: read-out: Stability; how it was run: as §2
[38] = Metabolic stability in mouse liver microsomes assessed as compound remaining after 15 mins in presence NADPH; format: ADME, Microsome; details: read-out: Stability; how it was run: as §2
[39] = target: T2, Neuropeptide S receptor (Homo sapiens, UniProt Q6W5P4); assay: Displacement of [125I]Tyr10-NPS from human neuropeptide S receptor expressed in CHO cells after 1.5 hrs by liquid scintillation counting; format: cell-based
T2 sequence (Q6W5P4 whole entry): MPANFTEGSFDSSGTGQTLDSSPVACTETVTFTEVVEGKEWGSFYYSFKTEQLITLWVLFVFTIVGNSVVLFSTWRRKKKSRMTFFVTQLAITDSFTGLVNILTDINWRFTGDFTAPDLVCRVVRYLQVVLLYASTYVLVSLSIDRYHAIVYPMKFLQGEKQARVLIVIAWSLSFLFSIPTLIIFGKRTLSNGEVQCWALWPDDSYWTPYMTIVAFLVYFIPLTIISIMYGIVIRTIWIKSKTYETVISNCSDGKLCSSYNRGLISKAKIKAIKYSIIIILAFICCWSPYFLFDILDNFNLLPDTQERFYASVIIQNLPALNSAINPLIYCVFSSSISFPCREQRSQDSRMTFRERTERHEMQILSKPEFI
How it was run: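 Whole CHO cells stably expressing human NPSR at 90–95% confluency in 24-well plates. Cells were incubated with 0.15 nM [125I]Y10-NPS plus increasing compound or unlabeled NPS in DMEM/0.1% BSA, 20°C, 1.5 hr. Nonspecific binding was defined with 1 µM unlabeled human NPS. Cells were washed, lysed in 1 N NaOH and counted by liquid scintillation. IC50 from one experiment in duplicate.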

[40] = target: T2, Neuropeptide S receptor; assay: Antagonist activity at neuropeptide S receptor (unknown origin) expressed in CHO cells assessed as inhibition of NPS-induced ERK activation after 20 mins by HTRF assay; format: cell-based
[41] = target: T2, Neuropeptide S receptor; assay: Antagonist activity at neuropeptide S receptor (unknown origin) expressed in CHO cells assessed as inhibition of NPS-induced calcium mobilization after 10 mins by fluorescence assay; format: functional, cell-based; details: read-out: IC50
How it was run: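 CHO-NPSR cells, 2000/well in 1536-well plates, incubated overnight, then loaded with no-wash calcium dye for 1 h at 37°C. Compound in DMSO was added for 10 min. Baseline fluorescence was recorded 6 s at 1 Hz, then EC80 NPS in stimulation buffer was added and recording continued 4 min at 1 Hz on a kinetic reader. IC50 is the mean with SD of two independent experiments in duplicate.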

[42] = target: T2, Neuropeptide S receptor; assay: Antagonist activity at neuropeptide S receptor (unknown origin) expressed in CHO cells assessed as cAMP level after 30 mins by […] assay; format: functional, cell-based; details: read-out: IC50
How it was run: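 CHO cells stably expressing NPSR, 1800 cells/well in 1536-well format, seeded overnight at 37°C in medium without Geneticin. Stimulation buffer (PBS, 0.1% BSA, 0.05% Tween-20, 500µM Ro 20-1724, EC80 NPS) was added for 30 min at 37°C. cAMP was read by HTRF (d2-cAMP/cryptate anti-cAMP in lysis buffer, 30 min). IC50 is the mean with SD of two independent experiments, each run in duplicate.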

T1 sequence (P35372 whole entry): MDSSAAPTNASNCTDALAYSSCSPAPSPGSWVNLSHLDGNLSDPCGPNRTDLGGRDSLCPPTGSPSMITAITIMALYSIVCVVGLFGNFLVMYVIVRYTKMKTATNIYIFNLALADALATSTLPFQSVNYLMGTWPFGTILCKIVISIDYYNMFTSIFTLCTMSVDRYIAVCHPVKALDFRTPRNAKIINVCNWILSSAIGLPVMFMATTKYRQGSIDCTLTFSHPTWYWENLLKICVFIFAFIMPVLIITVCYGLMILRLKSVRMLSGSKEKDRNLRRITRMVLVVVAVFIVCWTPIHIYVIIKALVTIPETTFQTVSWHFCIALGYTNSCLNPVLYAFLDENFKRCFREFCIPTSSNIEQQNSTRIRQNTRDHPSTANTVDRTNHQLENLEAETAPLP

Cc1c(P(=S)(c2ccccc2)c2ccccc2)n2ccccc2[n+]1C/C=C/c1ccccc1.[Br-]
IC50 [1]: 580 nM
inhibition [2]: > 90%
inhibition [3]: Active
Activity [4]: Non-toxic
Activity [5]: Active
Cmax [6]: 0.043 µg/mL
AUClast [7]: 0.746 µg·h/mL
Kp [8]: 33
Tmax [9]: 12 h
t1/2 [10]: 8.8 h
AUClast [11]: 2.24 µg·h/mL
AUC [12]: 2.56 µg·h/mL
Tmax [13]: 4.98 min
Cmax [14]: 0.7 µg/mL
Drug uptake [15]: 60 nmol/g
Drug uptake [16]: 93 nmol/g
Drug uptake [17]: 52 nmol/g
Drug uptake [18]: 57 nmol/g
Drug uptake [19]: 53 nmol/g
Drug uptake [20]: 53 nmol/g
Drug uptake [21]: 44 nmol/g
concentration at 24 h [22]: 0.054 µM
Drug uptake [23]: 30 nmol/g
Drug uptake [24]: 52 nmol/g
concentration at 8 h [25]: 0.214 µM
concentration at 12 h [26]: 0.126 µM
concentration at 2 h [27]: 0.386 µM
concentration at 4 h [28]: 0.245 µM
concentration at 0.5 h [29]: 1.15 µM
concentration at 1 h [30]: 0.556 µM
concentration at 0.083 h [31]: 1.5 µM
concentration at 0.25 h [32]: 1.32 µM
remaining at 1 h [33]: 102%
remaining at 0.5 h [34]: 102%
remaining at 0.25 h [35]: 102%
remaining at 1 h [36]: 26%
remaining at 0.5 h [37]: 46%
remaining at 0.25 h [38]: 72%
IC50 [39]: 3.5 nM
IC50 [40]: 1.3 nM
IC50 [41]: 0.96 nM
IC50 [42]: 45 nM
